One may read the pEC50 as the EC50 on a negative log10 scale, so that one unit is a factor of ten.

Experimental findings from ChEMBL document CHEMBL1152449, “6-methyl-2,4-disubstituted pyridazin-3(2H)-ones: a novel class of small-molecule agonists for formyl peptide receptors” (J Med Chem, 2009) are described below.

Experiment [1] addresses T1, fMet-Leu-Phe receptor (Homo sapiens, UniProt P21462).
T1 sequence (P21462 whole entry): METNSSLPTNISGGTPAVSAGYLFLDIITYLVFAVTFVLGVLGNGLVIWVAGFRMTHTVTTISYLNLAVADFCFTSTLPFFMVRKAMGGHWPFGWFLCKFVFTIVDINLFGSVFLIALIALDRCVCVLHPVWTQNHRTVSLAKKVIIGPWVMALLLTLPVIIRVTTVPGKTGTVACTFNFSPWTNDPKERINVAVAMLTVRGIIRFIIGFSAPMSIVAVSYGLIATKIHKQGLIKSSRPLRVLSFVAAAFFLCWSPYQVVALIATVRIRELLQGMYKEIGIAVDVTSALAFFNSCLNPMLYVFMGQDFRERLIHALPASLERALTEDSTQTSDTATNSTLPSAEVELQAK
The experiment can be described thus: Agonist activity at FPR1 expressed in human HL60 cells assessed as induction of intracellular calcium flux by FLIPR3 calcium assay. The experiment is classed as functional, cell-based, HL-60. The method, boiled down: (§1)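 HL-60 cells stably transfected with the receptor, grown in RPMI with 10% heat-inactivated FCS, 10 mM HEPES, antibiotics and G418 (1 mg/mL). They were then washed, resuspended in HBSS+ (2 × 10^5 cells/well) and read on a FlexStation II.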
On the technique in general: Calcium assays in cells follow changes in intracellular calcium, usually with a dye or a luminescent sensor.

In experiment [2] the target is T2, N-formyl peptide receptor 2 (Homo sapiens, UniProt P25090).
T2 sequence (P25090 whole entry): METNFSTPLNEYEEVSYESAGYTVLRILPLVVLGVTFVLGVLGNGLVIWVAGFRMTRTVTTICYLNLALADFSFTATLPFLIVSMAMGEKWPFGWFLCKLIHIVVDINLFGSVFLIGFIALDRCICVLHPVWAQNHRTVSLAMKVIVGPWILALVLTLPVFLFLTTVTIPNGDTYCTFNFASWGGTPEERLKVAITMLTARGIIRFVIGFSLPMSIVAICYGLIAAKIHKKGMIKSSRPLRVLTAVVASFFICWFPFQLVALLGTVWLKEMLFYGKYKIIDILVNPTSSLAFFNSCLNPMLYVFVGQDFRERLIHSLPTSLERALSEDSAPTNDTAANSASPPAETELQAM
The experiment can be described thus: Agonist activity at FPRL1 expressed in human HL60 cells assessed as induction of intracellular calcium flux by FLIPR3 calcium assay. The experiment is classed as functional, cell-based. The conditions noted are these: hl-60. The method, boiled down: as §1

In experiment [3] the target is T3, N-formyl peptide receptor 3 (Homo sapiens, UniProt P25089).
T3 sequence (P25089 whole entry): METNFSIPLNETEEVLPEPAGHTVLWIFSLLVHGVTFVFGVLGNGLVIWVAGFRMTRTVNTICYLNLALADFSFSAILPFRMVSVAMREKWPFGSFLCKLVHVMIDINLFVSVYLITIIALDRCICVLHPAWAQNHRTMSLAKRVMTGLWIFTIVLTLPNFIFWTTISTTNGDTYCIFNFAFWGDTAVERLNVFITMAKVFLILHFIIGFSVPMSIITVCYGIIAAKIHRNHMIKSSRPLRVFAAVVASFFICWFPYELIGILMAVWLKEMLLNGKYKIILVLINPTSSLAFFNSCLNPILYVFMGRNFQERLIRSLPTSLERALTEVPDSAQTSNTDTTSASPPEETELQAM
The experiment can be described thus: Agonist activity at FPRL2 expressed in human HL60 cells assessed as induction of intracellular calcium flux by FLIPR3 calcium assay. Particulars: hl-60; call rule not given here. Format: functional, cell-based. The method, boiled down:
as §1

Experiment [4] deals with T1, fMet-Leu-Phe receptor. The experiment can be described thus: Agonist activity at FPR1 in human neutrophiles assessed as induction of intracellular calcium flux by FLIPR3 calcium assay. Format: functional, cell-based.
Experiment [5] has as its target T4, fMet-Leu-Phe receptor (Homo sapiens) (UniProt P21462).
T4 sequence (whole entry): T1 sequence (P21462 whole entry)
The experiment can be described thus: Agonist activity at FPR1 expressed in human HL60 cells assessed as induction of intracellular calcium flux by FLIPR3 calcium assay relative to N-formyl-methionyl-leucyl-phenylalanine. The experiment is classed as functional, cell-based. The conditions noted are these: HL-60.

pEC50: −log10 of the molar value.

For `COc1cccc(Cc2cc(C)nn(CC(=O)c3ccc(Br)cc3)c2=O)c1`, the EC50 result (at fMet-Leu-Phe receptor [1] (hl-60); in experiment [2]; in experiment [3]) was “Not Active” in each case.

Turning to `COc1cccc(Cc2cc(C)nn(CC(=O)Nc3ccc4c(c3)OCO4)c2=O)c1`, the figures for the negative logarithm of the EC50 (pEC50) on fMet-Leu-Phe receptor [1] (read-out: EC50) and on fMet-Leu-Phe receptor [4] were 5.64 and 5.44, respectively. For the same compound, the EC50 result in experiment [2] and in experiment [3] was “Not Active” in each case. For the same compound, the Activity in experiment [5] stood at 50%.
